Converted amounts (≈) assume the structure as drawn.
What was measured:
HUVEC [1] = assay: Antiinflammatory activity in human HUVEC assessed as inhibition of TNF-alpha-induced ICAM-1 expression by modified ELISA; format: functional, cell-based
In short: (§1)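 Primary human umbilical cord endothelial cells were isolated by mild trypsinization and grown in M199 with 15% heat-inactivated FCS, L-glutamine, antibiotics, endothelial cell growth factor and heparin, then used at passages 3–4. Cells were preincubated with compound, then given TNF-α (10 ng/ml) for 16 h and fixed with glutaraldehyde. Surface ICAM-1 was measured by cell-ELISA using anti-ICAM-1 mAb overnight at 4 °C, HRP anti-mouse secondary and OPD substrate (pH 4.5), reading A490.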

[2] = Toxicity in human HUVEC assessed as maximum tolerable dose by trypan blue exclusion assay; format: cell-based; conditions: HUVEC cells, read-out: MTD
In short: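 Primary human umbilical vein endothelial cells were isolated by mild trypsinization. They were grown in M199 with 15% heat-inactivated FCS, 2 mM L-glutamine, penicillin/streptomycin, amphotericin B, endothelial cell growth factor and heparin. Cells were subcultured at confluence with trypsin–EDTA and used at passages three to four. Viability was scored by trypan blue exclusion.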

HUVEC [3] = assay: Antiinflammatory activity in human HUVEC assessed as inhibition of TNF-alpha-induced ICAM-1 expression at maximum tolerable dose of 30 ug/ml by modified ELISA; format: functional; in short: as §1
HUVEC [4] = assay: Antiinflammatory activity in human HUVEC assessed as inhibition of TNF-alpha-induced ICAM-1 expression at maximum tolerable dose of 40 ug/ml by modified ELISA; format: functional; in short: as §1
[5] = Homo sapiens, HUVEC, read-out: IC50

With `O[C@H](CCl)CNc1ccccc1` the IC50 (HUVEC [1]; [5]) was 39.8 µg/mL (≈ 214 µM), the MNTC [2] was 30 µg/mL and the inhibition at 30 µg/mL (HUVEC [3]) was 38%.

Work on `Cc1ccc(NC[C@H](O)CCl)cc1` yielded an IC50 (HUVEC [1]; [5]) of 28.8 µg/mL (≈ 144 µM), an MNTC [2] of 40 µg/mL and an inhibition at 40 µg/mL (HUVEC [4]) of 81%.

In the case of `COc1ccc(OC)c(NC[C@H](O)CCl)c1`, the IC50 (HUVEC [1]; huvec) is reported as “Not Active”, the MNTC [2] is reported as 30 µg/mL and the inhibition at 30 µg/mL (HUVEC [3]) is reported as 40%.

`O[C@H](CCl)CNc1ccc(Br)cc1` gave an IC50 (HUVEC [1]; [5]) of 31.6 µg/mL (≈ 119 µM), an MNTC [2] of 40 µg/mL and an inhibition at 40 µg/mL (HUVEC [4]) of 76%.

With `O[C@H](CCl)CNc1ccccc1Cl` the IC50 (HUVEC [1]; [5]) was 33.1 µg/mL (≈ 150 µM), the MNTC [2] was 40 µg/mL and the inhibition at 40 µg/mL (HUVEC [4]) was 86%.

In the case of `O[C@H](CCl)CNc1cccc(Cl)c1`, the IC50 (HUVEC [1]; huvec) is reported as “Not Active”, the MNTC [2] is reported as 30 µg/mL and the inhibition at 30 µg/mL (HUVEC [3]) is reported as 24%.

Work on `O[C@H](CCl)CNc1ccc(Cl)cc1` yielded an IC50 (HUVEC [1]; [5]) of 28.8 µg/mL (≈ 131 µM), an MNTC [2] of 30 µg/mL and an inhibition at 30 µg/mL (HUVEC [3]) of 60%.

— ChEMBL document CHEMBL1764962, “Selective biocatalytic aminolysis of (±)-epichlorohydrin: synthesis and ICAM-1 inhibitory activity of (S)-(+)-3-arylamino-1-chloropropan-2-ols” (Bioorg Med Chem, 2011)
